Where two headings read alike, the source gives them in different places.
Tests used:
[1] = Physicochemical parameters
[2] = Blood-to-plasma ratio and plasma protein binding; format: in vitro ADME
[3] = Madin-Darby Canine Kidney II permeability measurement; format: in vitro ADME; conditions: dog, MDCK
[4] = PBPK model absorption/distribution input parameters; design: species or system human; conditions: Estimated based on observed Cmax and PK profile (Study NCT02093728)
How it was run: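 Minimal 4-compartment PBPK model in Simcyp v17 with first-order absorption and a single adjusting compartment (intercompartmental clearance 8 L/h, from a population PK model). Compartment volume was fitted to observed Cmax and profile from a healthy-volunteer trial: 10 × 10 virtual subjects aged 18–44 years given a single oral 25 mg dose.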

[5] = tested on: CYP3A; experiment: CYP3A contribution to selumetinib clearance; design: species or system human
[6] = tested on: CYP2C19; experiment: CYP2C19 contribution to selumetinib clearance; design: species or system human
[7] = tested on: P-glycoprotein (P-gp); experiment: P-gp transport kinetics; format: in vitro ADME; conditions: not told
How it was run: (§1)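 Intestinal P-gp kinetics were estimated by the Troutman–Thakker approach, assuming one-site saturable Michaelis–Menten kinetics, with intrinsic clearance derived from Jmax and Km. The values were placed at the intestinal apical site (ADAM absorption, minimal PBPK) and at the hepatic canalicular site (full PBPK, tissue:plasma Kp 0.4).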

[8] = tested on: P‐glycoprotein (P‐gp); experiment: P-gp transport kinetics; format: in vitro ADME
How it was run: as §1

[9] = cited from earlier work
[10] = cited from earlier work; remark: listed apart in the source
[11] = cited from earlier work; remark: listed apart in the source
[12] = coadministration with rifampicin vs selumetinib alone; cited from earlier work
[13] = single oral dose, healthy adult subjects; cited from earlier work
[14] = adults with solid tumors; cited from earlier work

Cn1cnc2c(F)c(Nc3ccc(Br)cc3Cl)c(C(=O)NOCCO)cc21 [selumetinib]
logP [1]: 3.88 | B:P (blood‐to‐plasma ratio) ([2]; Report KPJ003): 0.625 | fraction unbound ([2]; plasma): 0.016 | Papp [3]: 37.7 ×10⁻⁶ cm/s | Vsac (volume of single adjusting compartment) [4]: 1 L/kg | CYP3A CLint ([5]; Retrograde from CLpo 19.6 L/h, fm 25%): 0.568 µL/min/pmol | fm (fraction metabolized) by CYP3A ([5]; assigned according to DDI study with itraconazole): 25% | CYP2C19 CLint ([6]; Retrograde from CLpo 19.6 L/h, fm 15%): 3.335 µL/min/pmol | fm (fraction metabolized) by CYP2C19 ([6]; assigned according to DDI study with fluconazole): 15% | Km [7]: 15.8 µM | maximal carrier‐mediated flux (Jmax) ([8]; estimated, one‐site Michaelis‐Menten saturable kinetics): 9.9 pmol/min | P‐gp intrinsic clearance ([8]; from Jmax and Km): 0.62 µL/min | observed exposure (AUC from time 0 to 12 hours) ([9]; SPRINT phase 2 cohort, 25 mg/m^2): 2009 ng·h/mL | maximum tolerated dose ([9]; pediatric SPRINT phase 1, twice daily): 25 mg/m^2 | terminal elimination half‐life ([9]; pediatric patients, single oral dose): ≈ 6 hours | fraction of absorption (Oral dose → First pass) ([10]; oral dose): > 71% | dose eliminated as unchanged in urine ([10]; renal elimination): < 1 % of dose | Observed geomean AUC (CV%) ([11]; 25 mg dose+fluconazole): 1770 ng·h/mL | Observed geomean AUC (CV%) ([11]; 25 mg dose+itraconazole): 1760 ng·h/mL | Observed geomean AUC (CV%) ([11]; 25 mg single oral dose alone, healthy volunteers): 1180 ng·h/mL | decrease in AUC [12]: 51% | reduction in Cmax [12]: 26% | absolute (oral) bioavailability [13]: 62% | maximum tolerated dose [14]: 75 mg

Reference: PMC9290801 (Journal of Clinical Pharmacology, 2021)
